The results in this text go back to PubChem BioAssay AID743061 (The Scripps Research Institute Molecular Screening Center, 2013).

The target in the experiment is Methionine--tRNA ligase, mitochondrial (Homo sapiens) (UniProt Q96GW9). In words: inhibitors of human mitochondrial MetRS, late-stage follow-up, selectivity assay for T. brucei MetRS inhibitor project, biochemical, radioactivity, round 1 (AID 743061).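 Further: 0% = DMSO with full reaction and 100% = DMSO wells lacking tRNA.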 Conditions: recombinant human mtMetRS, [3H]Met tRNA charging, at 10 µM, stronger effect = higher value. In a few lines:
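Material – recombinant human mitochondrial methionyl-tRNA synthetase (MetRS) · Input – 13 nM enzyme · Also added – 240 nM [3H]methionine with bulk E. coli tRNA acceptor · Compound dosing – 10 and 1 µM · Schedule – 15 min preincubation, 1 h reaction, room temperature · Detection – scintillation counts of TCA-precipitated charged tRNA on filters · Benchmarks – high DMSO, low without tRNA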
The term inhibition denotes the relative decrease from the control value, in per cent. As for `COc1cccc(NC(=O)CSc2nnc3c(n2)[nH]c2ccc(C)cc23)c1`, the inhibition turned out to be 40.4%. The value for `O=C(NCc1nc2ccccc2[nH]1)C1=C[C@@H](c2csc3ccccc23)C[C@@H](OCCCCO)O1` was 6.67%; that for `Clc1ccc(-c2nnc(SCc3nc4ccccc4[nH]3)o2)c(Cl)c1` was 41.9%; that for `CNC(=S)N(CCc1ccccc1)C1CC(=O)N(c2ccc(Br)cc2)C1=O` (centres undefined) was 83.7%. With `O=C(CC=NOCc1ccc([N+](=O)[O-])cc1)Nc1ccc(Cl)cc1` the figure was 1.47%; with `CCN(CC)C(=O)C(=O)c1cn(CC(=O)N2CCCc3ccccc32)c2ccccc12`, -1.92%. The value for `CCC(=O)c1cn(CC(=O)Nc2cccc(C(F)(F)F)c2)c2ccccc12` was -3.88%; that for `O=C(Cn1cc(C(=O)C(=O)N2CCOCC2)c2ccccc21)NCc1ccccc1` was 10.3%; that for `CC(C)(C)[C@@H]1C=C(C(=O)NCc2nc3ccccc3[nH]2)O[C@H](OCc2ccc(CO)cc2)C1` was -5.44%.

Take `CCN(C(=O)Cn1cc(C(=O)C(=O)N2CCOCC2)c2ccccc21)c1ccccc1`: the inhibition is -14.2%. Regarding `Oc1c(Cl)cc(Cl)cc1CNc1nc2ccccc2[nH]1`, the inhibition was 31.4%. On to `O=C(NNC(=O)c1ccc(-n2cncn2)c([N+](=O)[O-])c1)c1ccc(Cl)cc1`, for which the inhibition was -21.4%. The value for `Cc1cccc(NC(=O)C2CC(=O)n3c(nc4ccccc43)N2)c1` (centres undefined) was 6.78%; that for `O=C(NCCc1nc2ccccc2[nH]1)c1ccc(Cl)cc1` was 7.1%. On to `O=C(NCc1nc2ccccc2[nH]1)C1=C[C@@H](c2ccc3c(c2)OCO3)C[C@@H](OCCCCO)O1`, for which the inhibition is -0.58%.

As to `O=C(N/C(=C\c1cccnc1)c1nc2ccccc2[nH]1)c1cccc(Br)c1`, the inhibition worked out at 4.89%. The value for `Brc1cnc2nc(SCc3nc4ccccc4[nH]3)[nH]c2c1` was -14.2%. On to `Cc1ccc(C(=O)NCCc2nc3ccccc3[nH]2)cc1C`, for which the inhibition stood at 1.68%. In the case of `Cc1cc2cc(C(=O)N3CCCC(c4nc5ccccc5[nH]4)C3)ccc2o1` (centres undefined), the inhibition is -1.3%. The value for `O=C(NCc1nc2ccccc2[nH]1)C1=C[C@@H](c2ccccc2)C[C@@H](OCc2ccc(CO)cc2)O1` was 15.8%.

As to `CCc1ccc2[nH]c3nc(SCC(=O)NCc4cccc(OC)c4)nnc3c2c1`, the inhibition is 13.1%. For the compound `COc1ccc(NC(=O)CSc2nnc3c4cc(C)ccc4n(C)c3n2)cc1`, the inhibition amounted to 8.46%. With `O=C(Cn1cc(C(=O)C(=O)N2CCCC2)c2ccccc21)Nc1ccccc1` the figure was -0.86%. In the case of `O=C(NCc1nc2ccccc2[nH]1)C1=C[C@H](c2ccc(Br)cc2)C[C@H](OCc2ccc(CO)cc2)O1`, the inhibition is 17.2%. Regarding `COc1ccc(CNC(=O)CSc2nnc3c(n2)[nH]c2ccc(F)cc23)cc1`, the inhibition was -12%. Consider `CN(Cc1cc(Cl)cc(Cl)c1)[C@H]1C[C@H]2c3[nH]c4ccccc4c3CCN2C(=O)[C@H]1CO`, for which the inhibition is 80.3%. With `CC(=O)c1c[nH]c(C(=O)NCc2cccc(C(F)(F)F)c2)c1` the figure was 43.8%; with `CC(=O)c1cn(CC(=O)Nc2cccc(C(F)(F)F)c2)c2ccccc12`, -0.68%. Consider `O=C(NCc1nc2ccccc2[nH]1)C1=C[C@@H](C2CC2)C[C@@H](OCc2ccc(CO)cc2)O1`, for which the inhibition came out at 5.87%. On to `CN(CC(=O)Nc1ccc(Cl)cc1)C(=O)c1ccc(-n2cncn2)c([N+](=O)[O-])c1`, for which the inhibition is -19.1%. The value for `O=C(NCCc1nc2ccccc2[nH]1)c1ccc(Cl)c([N+](=O)[O-])c1` was 25.5%; that for `CCN(CC)C(=O)C(=O)c1cn(CC(=O)Nc2ccccc2OC)c2ccccc12` was -1.19%; that for `O=C(CN1CCSC1=NCc1ccccc1)c1ccc(Cl)c(Cl)c1` was -25.5%. The value for `O=C(Cn1cc(C(=O)C2CC2)c2ccccc21)Nc1cccc(C(F)(F)F)c1` was 11.9%.
